Experimental data of several laboratories.
Compare with care: the assays were run in different laboratories. Values after ≈ are worked out from the molar mass of the structure shown.

SMILES | tested on | assay | test system | conditions | measurement | value
S=c1[nH]nc(NCNc2n[nH]c(=S)s2)s1 | Xanthomonas oryzae | microbial growth |  |  | EC50 | 16 µg/mL (≈ 57.5 µM)
O=c1c2ccccc2[se]n1-c1ccccc1 | Chikungunya virus | viral replication | Vero | 24 h | IC50 | 2.02 µM
O=C(NCc1ccc(F)cc1)c1cn(Cc2ccc(C(F)(F)F)cc2)c2ccc(Oc3ccccc3)cc2c1=O | MCF7 | cell growth or viability, MTT |  |  | IC50 | < 12 µM
CC(C)C[C@@H](NC(=O)[C@H](C)NC(=O)CNC(=O)[C@@H](NC=O)C(C)C)C(=O)N[C@@H](C)C(=O)N[C@@H](C(=O)N[C@H](C(=O)N[C@@H](C(=O)N[C@@H](Cc1c[nH]c2ccccc12)C(=O)N[C@H](CC(C)C)C(=O)N[C@@H](Cc1ccc2[nH]ccc2c1)C(=O)N[C@H](CC(C)C)C(=O)N[C@@H](Cc1c[nH]c2ccccc12)C(=O)N[C@H](CC(C)C)C(=O)N[C@@H](Cc1c[nH]c2ccccc12)C(=O)NCCO)C(C)C)C(C)C)C(C)C | MCF7 | cell growth or viability, SRB |  | 48 h | GI50 | 0.106 µM
COc1cccc(C=Nc2ccc(SCc3cc(=O)c(O)co3)cc2)c1 |  | DPPH scavenging, absorbance |  | 30 min | IC50 | 11.6 µM
O=C(NCc1ccc(F)cc1)c1cn(Cc2ccc(F)cc2)c2ccc(Oc3ccccc3)cc2c1=O | MCF7 | cell growth or viability, MTT |  | 24 h | IC50 | > 500 µM
O=C(Nc1ccc(Cl)cc1)Nc1cccc(-c2cn(Cc3ccc(Br)cc3)nn2)c1 | MCF7 | cell growth or viability, CCK-8 |  | 50 µM, 48 h | viability | 96.5%
S=P1(C2CCCCC2)CCCCC1 | SW-620 | cell growth or viability, MTT |  | 72 h | IC50 | > 100 µM
O=C(NCc1ccc(C(F)(F)F)cc1)c1cn(Cc2ccc(Cl)cc2)c2ccc(Oc3ccccc3)cc2c1=O | MCF7 | cell growth or viability, MTT |  | 24 h | IC50 | 177 µM
O=c1cc(CSc2ccc(N=Cc3ccccc3C(F)(F)F)cc2)occ1O |  | DPPH scavenging, absorbance |  | 30 min | IC50 | 36.2 µM
CC[C@H](C)C[C@H](C)CCCCCCCCC(=O)N[C@H]1C[C@@H](O)[C@@H](NCCN)NC(=O)[C@@H]2[C@@H](O)CCN2C(=O)[C@H]([C@H](O)CCN)NC(=O)[C@H]([C@H](O)[C@@H](O)c2ccc(O)cc2)NC(=O)[C@@H]2C[C@@H](O)CN2C(=O)[C@H]([C@@H](C)O)NC1=O | Candidozyma auris | microbial killing, broth dilution |  | 48 h | MFC | 8 µg/mL (≈ 7.32 µM)
COc1ccc(C=Nc2ccc(SCc3cc(=O)c(O)co3)cc2)cc1 |  | DPPH scavenging, absorbance |  | 30 min | IC50 | 15.6 µM
O=C(N1CCC2(CC1)OCC(CNS(=O)(=O)c1ccc(-c3ccccc3)cc1)O2)C1(c2ccccc2)CCCC1 (centres unmarked) | Chikungunya virus | viral replication, inhibitor |  | 40 µM | inhibition | 75%
Cc1ccc(C=Nc2ccc(SCc3cc(=O)c(O)co3)cc2)cc1 |  | DPPH scavenging, absorbance |  | 30 min | IC50 | 9.06 µM
CCCCCCN(CC1COC2(CCN(C(=O)C3(c4ccccc4)CCCC3)CC2)O1)S(=O)(=O)N(C)Cc1ccccc1 (centres unmarked) | Chikungunya virus | viral replication, inhibitor |  | 40 µM | inhibition | 70%
O=C(NCc1ccc(C(F)(F)F)cc1)c1cn(Cc2ccc(F)cc2)c2ccc(Oc3ccccc3)cc2c1=O | MCF7 | cell growth or viability, MTT |  | 24 h | IC50 | 109 µM
O=c1cc(CSc2ccc(N=Cc3ccc([N+](=O)[O-])cc3)cc2)occ1O |  | DPPH scavenging, absorbance |  | 30 min | IC50 | 28.5 µM
